The values below come from PubChem BioAssay AID504383 (The Scripps Research Institute Molecular Screening Center, 2011).

Molecules are shown by their SMILES. About 1,200 (48%) of roughly 2,500 compounds were called active.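 How the source made its calls: active means mean activation above the low control average plus 3 SD, as set in the primary screen (cut at about 12% in these data); inactive means the rest.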 The set was probably picked from earlier hits. The list shows a part of the results.

The test deals with Troponin I, cardiac muscle (Homo sapiens) + Troponin T, cardiac muscle (Homo sapiens) + Troponin C, slow skeletal and cardiac muscles (Homo sapiens) (UniProt P19429+P45379+P63316). Put plainly: calcium sensitizers of cardiac thin filaments – biochemical, IANBD-TnC fluorescence, triplicate, confirmation (AID 504383).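 Further: 0% = DMSO at 0.472 mM calcium and 100% = DMSO at 2.9 mM calcium.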 The following applies: IANBD-labeled cardiac RTF, Ca2+ sensitivity fluorescence; at 7.2 µM; active compounds read high; scaled from EC20 to saturating calcium; tested at EC20 calcium, 0.472 mM. Summed up:
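material = labelled regulated thin filaments | probe or stimulus = Ca2+ 0.472 mM, EC20 level | dosing = single nominal compound dose of 7.2 µM | schedule = 15 min at 25 °C | signal = fluorescence intensity of labelled filaments | evaluation = fluorescence gain scaled between EC20 and EC100 calcium controls | benchmarks = low control EC20 calcium, high control EC100 calcium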
With `Nc1ccc(-c2c3ccc(=O)cc-3oc3cc(O)ccc23)cc1C(=O)O`, the activation was 4.67% (inactive).

As to `CCCc1ccc(C(=O)NNc2cc(Cl)ccc2Cl)cc1`, the activation was 1.21% (inactive).

Consider `Nc1c(C(=O)Nc2ccc(S(=O)(=O)N3CCCC3)cc2)sc2nc3ccc(OC(F)(F)F)cc3cc12`, for which the activation was 11.7% (active).

With `COc1ccc(CNCc2cccc(Cl)c2)cc1`, the activation is 4.73% (inactive).

Regarding `CCN(CC)c1ccc2cc(C=O)c(=O)oc2c1`, the activation is 17% (active).

Turning to `CC(=O)Nc1ccc(S(=O)(=O)Nc2nc3ccccc3nc2Nc2ccc(N)cc2)cc1`, the activation was 5.97% (inactive).

Turning to `COC(=O)C1CCN(C(=O)CN2C(=O)c3ccccc3S2(=O)=O)CC1`, the activation is 2170% (active).

`COc1ccc(-n2c(O)c(/C=N/NS(=O)(=O)c3ccc(C)c([N+](=O)[O-])c3)c3ccccc3c2=O)cc1OC`: the activation is 3.31% (inactive).

As to `CCCN1CC=C2C(C#N)=C(N)C(C#N)(C#N)C(c3cc(OC)ccc3OC)C2C1` (stereo not drawn), the activation was 2.79% (inactive).

Take `O=c1[nH]c2c(s1)C=Nc1ccccc1N2`: the activation is 2.27% (inactive).

In the case of `CC1=Nc2ccccc2/C1=C\c1nc(-c2ccc(F)cc2)oc1O`, the activation is 7.33% (inactive).

As to `Cc1onc(-c2ccccc2Cl)c1C(=O)N(Cc1ccc(N(C)C)cc1)C(C)C`, the activation is 12% (active).

As for `Cc1cc(C)c(S(=O)(=O)Nc2ccc3[nH]c(=O)[nH]c3c2)c(C)c1`, the activation is 21.2% (active).

As for `Cc1ccc2nc3nc(NCC4CCCO4)c(C(=O)NC4CCCC4)cc3c(=O)n2c1` (stereo not drawn), the activation was 12.9% (active).

For `N#C/C(=C\C=C\c1ccccc1)c1nc(-c2ccc3c(c2)OCO3)cs1`, the activation is 7.13% (inactive).

In the case of `Cc1ccnc(N2C(=O)c3cccc4c([N+](=O)[O-])ccc(c34)C2=O)c1`, the activation is 16.1% (active).

On to `CCOC(=O)C1CCCN(C(=O)C2c3ccccc3Oc3ccccc32)C1` (stereo not drawn), for which the activation is -3.14% (inactive).

`Cc1occc1C(=O)Nc1cccc([N+](=O)[O-])c1`: the activation was 30.8% (active).

With `CCOc1cc(/C=C2\N=C(SC(C)C(N)=O)N(c3ccc(OC(F)F)cc3)C2=O)ccc1O` (stereo not drawn), the activation is 32.1% (active).

For `CC1(c2ccc(OC(F)F)cc2)NC(=O)N(CC(=O)Nc2ccc(F)cc2)C1=O` (stereo not drawn), the activation was 1.92% (inactive).

For the compound `O=c1nc2c(O)cccn2c2c1c(=O)[nH]c1ccccc12`, the activation is 11.7% (active).

On to `CCc1ccccc1NC(=O)COc1ccc2c(=O)c(Oc3cc(C)ccc3C)coc2c1`, for which the activation was 2310% (active).

As for `O=C(Nc1ccc(Cl)c(Cl)c1)Nc1ccc([N+](=O)[O-])cn1`, the activation is 28.5% (active).

Turning to `CC(NC(=O)COc1ccc(N(C)S(=O)(=O)c2ccccc2)cc1)c1ccccc1` (stereo not drawn), the activation is 8.81% (inactive).

With `COc1ccc(CCNC(=O)CN(C)S(=O)(=O)c2ccc3c(c2)CCC(=O)N3)cc1OC`, the activation was 8.22% (inactive).

As to `CN(Cc1ccccc1)C(=O)c1cccc(N2C(=O)NC3CC2(C)Oc2ccccc23)c1` (stereo not drawn), the activation was 54% (active).

On to `O=c1[nH]c(-[n+]2ccccc2)c(/C=N/NC([S-])=Nc2ccccc2)s1`, for which the activation is 8.23% (inactive).

In the case of `Cc1ccc(C2C(C#N)=C(N)SC(N)=C2C#N)cc1`, the activation was 9.26% (inactive).

For `C[C@H](O)C(=O)C1=Nc2c(nc(N)[nH]c2=O)NC1`, the activation was -0.23% (inactive).

Consider `COc1ccc(-c2nn(CCC(=O)O)cc2/C=C2\SC(N)=NC2=O)cc1`, for which the activation was 8.42% (inactive).

On to `COc1ccc(Cl)cc1-c1nc(SCC(=O)NC(C)C)n[nH]1`, for which the activation was 8.01% (inactive).

On to `CCC(=O)N1CCC2(CC1)Oc1ccc(Cl)cc1C(=O)C21CC(c2cccnc2)=NO1` (stereo not drawn), for which the activation was 19.6% (active).

As to `CCN1/C(=C2\SC(=S)N(Cc3ccccc3)C2=O)Sc2ccccc21`, the activation is -1.47% (inactive).

In the case of `CC1(C)CC(=O)c2sc(NC(=O)Cc3cccs3)nc2C1`, the activation is 4.44% (inactive).

Take `O=C(NCCNC(=O)c1cccs1)c1ccco1`: the activation is 40.3% (active).

For `C[n+]1ccc(/C=C/c2c[nH]c3ccccc23)cc1`, the activation is 45.7% (active).

As to `O=C1/C(=C/c2cccnc2)SC(=S)N1N1CCOCC1`, the activation was 12.4% (active).

As for `CCOc1cccc2c1OC1(C)CC2NC(=O)N1c1cccc(C(=O)NCc2ccccn2)c1` (stereo not drawn), the activation was 5.07% (inactive).

For `CN1C(=O)/C(=C\c2ccc(N(C)C)cc2)OC1=S`, the activation was 223% (active).

For the compound `O=C(COC(=O)C1(c2ccccc2F)CCCC1)Nc1ncc(C(F)(F)F)cc1Cl`, the activation was 4.8% (inactive).

Turning to `COC(=O)CSc1nc2c(c(=O)n(C)c(=O)n2C)n1CCCc1ccccc1`, the activation was 147% (active).

In the case of `Cc1ccc(N/C=C2/Sc3ccccc3NC2=O)cc1`, the activation was 9.19% (inactive).

Turning to `O=C(Nc1ccc(S(=O)(=O)Nc2ncccn2)cc1)C1CC(=O)N(c2ccccc2)C1` (stereo not drawn), the activation was 0.68% (inactive).

As to `Cc1nc(-n2[nH]c3c(c2=O)CCCC3)[nH]c(=O)c1Cc1ccccc1`, the activation is 28% (active).

As to `C[C@H](CO)NC(=O)[C@@H]1C[C@H]1[C@@H](NP(=O)(c1ccccc1)c1ccccc1)c1ccccc1`, the activation is 1.68% (inactive).

With `CN(Cc1ccccc1)C(=O)c1ccc(NC(=O)Cc2ccc(NC(=O)C3CCCN(S(=O)(=O)c4cccc([N+](=O)[O-])c4)C3)cc2)cc1` (stereo not drawn), the activation is 6.95% (inactive).

As to `CCOc1ccc(CCNC(=O)C2CCCN(S(=O)(=O)N3CCOCC3)C2)cc1OCC` (stereo not drawn), the activation was 15.7% (active).

`O=C(CSc1ccc(Cl)cc1)Nc1cccc(NC(=O)c2ccco2)c1`: the activation is 9.78% (inactive).

In the case of `O=C(O)C1CC(O)CN1C(=O)c1ccco1` (stereo not drawn), the activation was 5.9% (inactive).

On to `N#Cc1ccccc1NC(=O)CNc1ccc(Cl)c(C(F)(F)F)c1`, for which the activation was 8.37% (inactive).

For `Cc1cc2nc(C3CCCN(C(=O)NCc4ccccc4)C3)[nH]c2cc1C` (stereo not drawn), the activation was 35.4% (active).

Regarding `CC[n+]1ccc(/C=C/c2c[nH]c3ccccc23)cc1`, the activation is 167% (active).

Take `O=C(CCN1C(=O)/C(=C/c2cccs2)SC1=S)NNC(=O)c1cccc(O)c1`: the activation was 7.19% (inactive).

`O=C(COc1ccc(Cl)cc1[N+](=O)[O-])N1CCCCCC1`: the activation was 5.74% (inactive).

Turning to `CC1=NN(C(=O)c2ccc(Cn3ccc([N+](=O)[O-])n3)cc2)C(O)(C(F)(F)F)C1` (stereo not drawn), the activation was 18.8% (active).

Regarding `CCOC(=O)/C(=C\C=C1/Sc2cc(OCC)c(OCC)cc2N1CC)C(C)=O`, the activation was 8.28% (inactive).

Consider `COc1cc(/C=C(\C#N)C(=O)c2c[nH]c3ccccc23)cc(OC)c1O`, for which the activation was 5.75% (inactive).

Take `Cc1ccc(C(=O)N(C)CC(=O)Nc2cccc(F)c2)cc1S(=O)(=O)N1CCCCC1`: the activation was 6.56% (inactive).

As for `Cc1c(C(=O)NCc2ccc3c(c2)cc(C)n3C)cccc1[N+](=O)[O-]`, the activation is 8.1% (inactive).

Take `CC(=O)Oc1ccc(NC(=O)Cc2ccccc2)c(C(=O)O)c1`: the activation is 34.2% (active).

As to `O=C(NCC1CCCO1)c1cccc2c1C(=O)c1ccc(N3CCC(Cc4ccccc4)CC3)cc1S2(=O)=O` (stereo not drawn), the activation was 4.73% (inactive).

For `CC(C)n1cc(/C=C/c2cc[n+](C)cc2)c2ccccc21`, the activation is 31.7% (active).

On to `CC(=O)/C(C=Nc1noc(C)c1Br)=C(\C)O`, for which the activation was 50.2% (active).

Consider `N#C/C(=C\c1ccc(-c2ccccc2C(=O)O)o1)c1nc2ccccc2[nH]1`, for which the activation is 14.2% (active).

`CC(=O)c1cccc(NC(=O)Cn2nc(-c3ccccc3Cl)ccc2=O)c1`: the activation is 11.2% (inactive).

For `Cc1ccc(S(=O)(=O)NC(C)(C)CN2CCC(Cc3ccccc3)CC2)cc1`, the activation is 21.5% (active).

Consider `C/C(=N/NC(=O)c1cc(C)[nH]n1)c1ccco1`, for which the activation was 14.3% (active).

`Cc1oc(-c2cc3c(cc2Cl)OCO3)nc1CN1CCCC(C(=O)N2CCOCC2)C1` (stereo not drawn): the activation was 447% (active).

In the case of `Cc1ncoc1C(=O)N1CCc2c([nH]c3ccccc23)C1C(C)(C)C` (stereo not drawn), the activation is 2.53% (inactive).

In the case of `Cc1ccc(-c2ccc(OC(=O)c3ccc(=O)[nH]c3)c(C)c2)cc1`, the activation was 28.2% (active).

Regarding `O=C(Cc1ccccc1Cl)Nc1cccnc1`, the activation was 22.6% (active).

For the compound `Nc1c(C(=O)c2cccs2)sc2nsc(SCCN3CCCCC3)c12`, the activation is -1.4% (inactive).

For the compound `Cc1cc2cc(C=C(C#N)C#N)c(Cl)nc2cc1C`, the activation is 1.28% (inactive).

In the case of `C/C(O)=c1/ccc2cccc3nc(C)nc1c23`, the activation was 62.2% (active).

Consider `CCOC(=O)N1CCC(NC(=O)c2cccs2)CC1`, for which the activation is 6.98% (inactive).

Turning to `O=C(NCC1CCCO1)c1c(O)nc2sccn2c1=O` (stereo not drawn), the activation was 17.7% (active).

As for `COC(=O)C1CSc2[nH]c(=O)sc2C1c1ccccc1` (stereo not drawn), the activation was 8.86% (inactive).

As for `COc1ccc(S(=O)(=O)N2CCSC2)cc1C`, the activation was 2.98% (inactive).

As for `Fc1ccc(CN2CCCN(C(=S)Nc3ccc(F)cc3)CC2)cc1`, the activation was 54% (active).

On to `CCCCn1c(N)c(N(CC(C)C)C(=O)Cc2ccc(S(=O)(=O)N3CCOCC3)s2)c(=O)[nH]c1=O`, for which the activation is 8.87% (inactive).

Consider `COc1ccc(NC(=O)CC2C(=O)N(Cc3ccco3)C(=S)N2C(C)C)cc1` (stereo not drawn), for which the activation was 41.6% (active).

With `O=C(Nc1cc2c(cc1Br)OCCCO2)c1cccnc1`, the activation was 2.74% (inactive).

As to `CCc1cc[n+](-c2nc3ccccc3nc2[N-]S(=O)(=O)c2ccc(Br)s2)cc1`, the activation was -1.89% (inactive).

As for `COc1cc(/C=C/C(=O)/C=C(O)/C=C/c2ccc(O)c(OC)c2)ccc1O`, the activation was 287% (active).

`O=C(CNCc1cccs1)Nc1ccc(S(=O)(=O)N2CCCCC2)cc1`: the activation was 66.4% (active).

On to `CC(=O)N(c1ccccc1)C1SC(=O)N(c2ccccc2)C1=O` (stereo not drawn), for which the activation was 9.18% (inactive).

As for `CC1=NN(c2ccc(Br)cc2)C(=O)/C1=C/c1ccc(-c2ccccc2C(=O)O)o1`, the activation is 10.1% (inactive).

For the compound `COCCOC(=O)/C(=C/c1ccc(OC(=O)c2ccccc2)cc1)C(C)=O`, the activation was 8.35% (inactive).

In the case of `COc1cc(OC)c(OC)cc1/C=C1\Oc2cc(OCC(=O)N3Cc4ccccc4C[C@H]3C(=O)O)ccc2C1=O`, the activation is 7.71% (inactive).

As for `c1ccc(Cn2c(-c3ccccc3)nc3nc4ccccc4nc32)cc1`, the activation was 32.2% (active).

As for `N#C/C(=C/c1ccc(N2CCOCC2)o1)c1ccc(Cl)cc1`, the activation is 9.77% (inactive).

As for `CCOC(=O)C(C)(C)Sc1nc2c(cnn2-c2ccc(Cl)cc2)c(=O)[nH]1`, the activation is 185% (active).

On to `Cc1c(O)c(=O)c2ccccc2n1C`, for which the activation was 16.4% (active).
